Screening data (PubChem)
Only some compounds are listed: those with a hit (about 1.9% of all), similar ones and a draw of the others.
Tb hexokinase: T. brucei hexokinase 1 inhibition | AID 1430 | recombinant TbHK1, G6PDH-coupled NADH A340 | 0.11% of 220,000 active | inhibition, % at 10 µM;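 active = inhibition of 50% or more in the single-dose primary screen; inactive = inhibition below 50%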
Runt-CBFb FRET: blocks binding of human RUNX1 Runt domain to CBFb; inhibition, % at 20 µM; Q01196+Q13951; 0.46% of 220,000 active; AID 1496; Cerulean-Runt/Venus-CBFb FRET ratio 530/480, 1 h;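 active = inhibition over about 50% at 20 µM in the single-dose screen, limit read from the data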;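 note: 0% = DMSO wells and 100% = excess unlabeled CBFb competitor control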
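Doses: 20 µM compound in 1% DMSO | Material: Cerulean-labeled Runt domain protein | Amount: Each fluorescent fusion protein 100 nM | Schedule: Two 1 h room-temperature incubations shielded from light | Measured by: FRET fluorescence | Evaluation: Loss of energy transfer signal | Controls: Unlabeled CBFb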
RanGTP-Impb inh: disruptors of Ran-importin-beta complex formation – biochemical, FRET, CFP-Ran, YFP-importin-beta, homogeneous, primary screen; cell-free CFP-Ran/YFP-importin-beta FRET ratio; inhibition, % (no concentration beside the values); 1.1% of 300,000 active;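 active = more than half of the replicate wells show a fall in the fluorescence ratio signal beyond about 16%, limit read from the data, passing the limit was not always enough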;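 note: 0% = DMSO wells and 100% = Ran loaded with GDP instead of GTP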
Hck Nef HTS: blocks Nef-activated human Hck kinase; P08631; Recombinant Hck-YEEI plus Nef, Z-Lyte FRET kinase assay; inhibition, % at 20 µM; 0.68% of 220,000 active;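 active = Hck-Nef kinase inhibition above about 50%, limit read from the data; inactive = inhibition below that limit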;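 note: 0% = DMSO with Hck plus Nef and 100% = Hck alone without Nef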
Target sequence (P08631 whole entry, looked up): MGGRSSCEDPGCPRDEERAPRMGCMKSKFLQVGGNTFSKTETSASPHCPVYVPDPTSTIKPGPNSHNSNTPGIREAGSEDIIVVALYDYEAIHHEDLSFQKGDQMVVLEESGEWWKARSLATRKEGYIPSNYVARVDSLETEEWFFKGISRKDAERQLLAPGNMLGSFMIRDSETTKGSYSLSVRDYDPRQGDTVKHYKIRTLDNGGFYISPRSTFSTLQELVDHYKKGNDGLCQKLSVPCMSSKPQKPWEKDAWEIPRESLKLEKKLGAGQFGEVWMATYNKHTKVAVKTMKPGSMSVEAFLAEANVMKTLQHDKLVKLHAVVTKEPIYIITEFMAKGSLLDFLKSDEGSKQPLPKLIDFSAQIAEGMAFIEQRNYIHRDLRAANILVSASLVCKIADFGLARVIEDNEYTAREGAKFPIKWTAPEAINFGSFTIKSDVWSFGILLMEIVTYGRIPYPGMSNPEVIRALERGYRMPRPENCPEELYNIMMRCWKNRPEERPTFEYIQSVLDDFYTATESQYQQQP
Runt-SMMHC FRET: blocks binding of human RUNX1 Runt domain to CBFb-SMMHC; Q01196+Q13951; Cerulean-Runt/Venus-CBFb-SMMHC FRET ratio 530/480, 1 h; inhibition, % at 20 µM; 0.74% of 220,000 active;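 active = mean inhibition across duplicate retests at 20 µM reaching about 50%, limit read from the data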;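 note: 0% = DMSO wells and 100% = wells with excess untagged CBFb-SMMHC; inhibitors lower the FRET ratio by blocking Runt binding to CBFb-SMMHC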
An asterisk follows results filed as active; ? = inconclusive; nt = not tested or not shown.

SMILES	Tb hexokinase	Runt-CBFb FRET	RanGTP-Impb inh	Hck Nef HTS	Runt-SMMHC FRET
O=C(Nc1cccc(Cl)c1)c1ccc(=O)[nH]n1	nt	nt	4.8	nt	nt
N#CC1(C#N)C(C(N)=O)C1c1ccccc1 (centres undefined)	4.4	-1.4	?	0.2	-9.7
Cc1ccc(NC(=O)CCC(=O)N/N=C/c2coc3ccc(F)cc3c2=O)cc1	nt	nt	0.8	nt	nt
CCn1cc(C2=NC(CC(C)C)CO2)c2ccccc21 (centres undefined)	2.9	0.6	0.3	-2.0	-1.9
CCc1cc(=O)oc2cc(OC(=O)c3ccco3)ccc12	nt	nt	5.5	nt	nt
COCCN(CCOC)Cc1c(O)ccc2c3c(c(=O)oc12)CCC3	-26.5	43.6	-2.0	72.0*	92.6*
CCOC(=O)c1cc2c(=O)n3ccccc3nc2n(C(C)C)c1=NC(=O)c1c(-c2ccccc2Cl)noc1C	-7.9	82.1*	0.8	7.9	87.5*
COCCCNC(=O)c1c(N)n(-c2ccc(S(N)(=O)=O)cc2)c2nc3ccccc3nc12	-1.1	56.8*	61.0*	10.7	81.6*
COCCCn1c(C(=O)NCCC2=CCCCC2)cc2c(=O)n3ccccc3nc21	nt	nt	1.6	nt	nt
O=S(=O)(c1ccc(N2CCC(c3ccc(Cl)cc3)=N2)cc1)N(CCO)CCO	-35.1	47.9	?	81.6*	108.0*
O=C(NCc1ccccc1F)C1CCCN1S(=O)(=O)c1ccc(F)cc1 (centres undefined)	nt	nt	6.8	nt	nt
COC(=O)c1c(N)n(-c2ccc(NC(C)=O)cc2)c2nc3ccccc3nc12	-20.4	28.5	7.4	40.7	73.9*
O=C(NCc1ccc(Cl)cc1)c1ccc2c(=O)n(CC3CCCO3)c(=S)[nH]c2c1 (centres undefined)	nt	nt	-1.1	nt	nt
COCCOC(=O)c1cc(C(=O)c2cc(F)ccc2O)coc1=N	-22.4	40.1	31.5*	5.2	119.8*
O=C(CSC1=NS(=O)(=O)c2cc(F)ccc2N1)NCc1ccccc1Cl	nt	nt	0.8	nt	nt
Cc1cc(O)ccc1Nc1nc2ccccc2nc1Nc1ccc(O)cc1C	-20.4	38.2	37.3*	0.7	nt
N#C/C(=C\c1ccncc1)c1nc2ccccc2[nH]1	-28.7	4.5	7.4	-23.3	-10.8
C=CCn1c(N)c(C(=O)Nc2ccccc2)c2nc3ccccc3nc21	-12.6	4.1	17.8*	3.1	5.1
NC(=O)c1sc2nnc(-c3ccccc3)c(-c3ccccc3)c2c1N	-2.5	-9.5	-11.1	16.0	-48.9
C=CCNC(=O)/C(C#N)=C/c1c(N2CC(C)OC(C)C2)nc2ccccn2c1=O (centres undefined)	19.3	4.0	42.2*	10.4	77.2*
CCN(CC)CCCC(C)Nc1c2ccc(Cl)cc2nc2ccc(OC)cc12 (centres undefined)	nt	12.5	nt	nt	85.4*
COCCCNC(=O)C(C)N1c2cccc3cccc(c23)S1(=O)=O (centres undefined)	nt	nt	-2.0	nt	nt
CCn1nc(NC(=O)c2ccncc2)c2cc3ccccc3nc21	-4.4	6.5	3.0	5.9	7.0
CCc1nc(SCC(=O)c2ccc3c(c2)OCCO3)c2ccccc2n1	-3.5	29.2	11.6	1.7	55.8*
c1ccn2c(c1)nc1c2nc2ccccn21	-13.5	20.0	-3.7	66.0*	71.5*
SMILES	Tb hexokinase	Runt-CBFb FRET	RanGTP-Impb inh	Hck Nef HTS	Runt-SMMHC FRET
Cc1cc(S(=O)(=O)N2CCN=C2c2ccccc2)c(Cl)cc1Cl	-1.0	-2.7	7.9	0.4	5.4
CCOc1ccc(-n2c(=O)c3c(C)c(C(=O)N(C)C)sc3n(CC(=O)Nc3ccccc3F)c2=O)cc1	-4.6	-5.8	19.0*	20.4	-0.3
CCOc1ccc(S(=O)(=O)N(C)CC(=O)NCc2ccccn2)cc1Cl	nt	nt	-0.8	nt	nt
COc1ccc(/C=C/c2nnc(NC(=O)CSc3ccc(C)cc3)s2)cc1	-30.3	1.0	7.0	23.3	123.5*
Cc1ccc(-n2sc3ccccc3c2=O)cc1	65.9*	-31.6	-2.6	-4.4	52.5*
CCOC(=O)/C=C1\SCC(=O)N1CC(=O)Nc1ccccc1OC(F)F	-0.5	-3.2	149.8*	0.4	-4.0
N#CC1=C(N)Oc2cc(N)ccc2C1c1ccc(F)cc1F (centres undefined)	nt	nt	124.7*	nt	nt
O=C1CCCC2=C1C(c1ccc(Br)cc1)c1c([nH]c(=S)[nH]c1=O)N2 (centres undefined)	-6.3	46.2	2.5	0.0	68.1*
O=C(Cn1c(=O)oc2ccccc21)Nc1nc(-c2ccccc2)cs1	1.2	0.7	-2.2	-0.9	-2.5
